Assay [1] has as its system BE-NQ. Put plainly: Selectivity ratio of IC50 for NQO1 deficient human BE cells to IC50 for human BE-NQ cells expressing NQO1. Format: functional. Put shortly:
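Ratio of MTT-derived IC50 in NQO1-deficient BE cells to IC50 in NQO1-transfected BE-NQ cells. IC50 was read from semilog plots of percent of control vs concentration.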

The next assay has as its system BE. Put plainly: Cytotoxicity against NQO1 deficient human BE cells after 4 to 5 days by MTT assay. The format is functional, cell-based. Put shortly:
(§1)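 Cells in MEM with Earle's salts, 10% FBS, 37 °C, 5% CO2. Seeded at 10000 cells/mL, attached overnight (16 h). Analogue in medium for 2 h, then fresh medium for 4–5 days. MTT (50 µg) added for 4 h, formazan dissolved in DMSO, absorbance read at 560 nm. IC50 (50% of control survival) taken from semilog plots of percent control vs concentration.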
On the technique in general: Tetrazolium assays rely on reduction of a dye to a coloured formazan, in cell work by metabolically active cells.

Assay [2] deals with NAD(P)H dehydrogenase [quinone] 1 (Homo sapiens) (UniProt P15559). Description: Activity of human recombinant NQO1 assessed as reduction of cytochrome c per mg of protein by spectrophotometric assay. Put shortly:
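Cytochrome c reduction followed at 550 nm as initial rates. Mix: cytochrome c 70 µm, NADH 1 mM, recombinant human NQO1 (0.1–3 µg) and lavendamycin analogue 25 µm in 1 mL Tris-HCl 25 mM pH 7.4 with 0.7 mg/mL BSA and 0.1% Tween-20. At least triplicate.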

The subject of assay [3] is BE-NQ. Put plainly: Cytotoxicity against human BE-NQ cells expressing human NQO1 after 4 to 5 days by MTT assay. The format is functional, cell-based. Put shortly:
as §1

Sequence of NAD(P)H dehydrogenase [quinone] 1 (Homo sapiens) (P15559 whole entry): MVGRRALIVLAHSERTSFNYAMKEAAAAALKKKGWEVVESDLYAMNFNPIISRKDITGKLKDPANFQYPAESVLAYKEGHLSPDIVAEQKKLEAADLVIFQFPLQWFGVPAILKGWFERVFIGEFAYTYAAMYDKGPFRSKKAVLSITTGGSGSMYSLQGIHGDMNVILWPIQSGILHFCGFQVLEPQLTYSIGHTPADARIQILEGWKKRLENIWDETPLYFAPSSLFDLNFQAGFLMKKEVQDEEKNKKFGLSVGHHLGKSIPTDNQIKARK

In the case of `NC1=CC(=O)c2ccc(-c3[nH]c(CO)cc4c5ccccc5nc3-4)nc2C1=O`, the “Ratio IC50” value in the assay with BE-NQ [1] came to 11.
Turning to `CCC(C)NC(=O)c1cc2c([nH]c3ccccc32)c(-c2ccc3c(n2)C(=O)C(NC(C)=O)=CC3=O)n1` (configuration not stated), the half-inhibitory concentration (IC50) in the assay on BE and with BE-NQ [3] was over 50 µM in each case. Moreover, the Activity in assay [2] was determined as 4.9 µmol/min/mg.
Regarding `CCCC(=O)NC1=CC(=O)c2ccc(-c3nc(C(=O)OCCC(C)C)cc4c3[nH]c3ccccc34)nc2C1=O`, the IC50 with BE and in the assay with BE-NQ [3] was over 50 µM in each case. The Activity in assay [2] is 3.4 µmol/min/mg.
Turning to `COC(=O)c1[nH]c(-c2ccc3c(n2)C(=O)C(=N)C=C3O)c2nc3ccccc3c-2c1C`, the “Ratio IC50” value in the assay with BE-NQ [1] was 9.
`COC(=O)c1cc2c([nH]c3ccccc32)c(-c2ccc3c(n2)C(=O)C(NC(=O)c2ccco2)=CC3=O)n1`: in the assay on BE-NQ [1], the “Ratio IC50” value stood at 1. The IC50 with BE amounted to 49 µM; with BE-NQ [3], 47 µM. In addition, the Activity in assay [2] turned out to be 7 µmol/min/mg.
Regarding `N=C1C=C(O)c2ccc(-c3nc(C(N)=O)cc4c3[nH]c3ccccc34)nc2C1=O`, the “Ratio IC50” value with BE-NQ [1] is 9.
Take `CCCCCCCCOC(=O)c1cc2c([nH]c3ccccc32)c(-c2ccc3c(n2)C(=O)C(N)=CC3=O)n1`: the “Ratio IC50” value in the assay on BE-NQ [1] is listed as 10.
With `NC1=CC(=O)c2ccc(-c3nc(C(=O)OCCO)cc4c3[nH]c3ccccc34)nc2C1=O`, in the assay with BE-NQ [1], the “Ratio IC50” value is reported as 7. Further, the figures for the IC50 in the assay on BE and in the assay with BE-NQ [3] were 3.3 µM and 0.5 µM, respectively. Besides, the Activity in assay [2] stood at 60 µmol/min/mg.
For the compound `CCCCNC(=O)c1cc2c([nH]c3ccccc32)c(-c2ccc3c(n2)C(=O)C(NC(C)=O)=CC3=O)n1`, the “Ratio IC50” value in the assay with BE-NQ [1] is recorded as 30. For the same compound, the results for the half-inhibitory concentration (IC50) in the assay on BE and with BE-NQ [3] were 50 µM and 1.7 µM, respectively. Besides, in assay [2], the Activity worked out at 143 µmol/min/mg.

As a reminder, the IC50 is the concentration needed to halve the response being measured.
